Source: ChEMBL document CHEMBL1156979, “The impact of polyether chain length on the iron clearing efficiency and physiochemical properties of desferrithiocin analogues” (J Med Chem, 2010)
The source made the active and inactive calls. The calls are words filed in the database; no cut-off is given here.

Experiments:
Sapajus apella [1] = assay: Iron-clearing efficiency in iron-overloaded Cebus apella at 150 umol/kg, po measured daily once for 2 days by flame absorption spectroscopy relative to control; assay type: functional
Sapajus apella [2] = assay: Iron-clearing efficiency in iron-overloaded Cebus apella assessed as feces iron excretion at 150 umol/kg, po measured daily once for 5 days by lame absorption spectroscopy relative to control; assay type: functional
Sapajus apella [3] = assay: Iron-clearing efficiency in iron-overloaded Cebus apella assessed as urine iron excretion at 150 umol/kg, po measured daily once for 5 days by lame absorption spectroscopy relative to control; assay type: functional
Rattus norvegicus [4] = assay: Iron-clearing efficiency in non-iron-overloaded and bile duct-cannulated Sprague-Dawley rat assessed as time required to maximum bile iron excretion at 300 umol/kg, po; assay type: functional
Summary of the method: (§1)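 Non-iron-overloaded male Sprague-Dawley rats (400–450 g), bile duct-cannulated, given a single oral dose of 300 μmol/kg, either by gavage as monosodium salt or in capsules. Bile was collected at 3 h intervals for up to 48 h and urine every 24 h. Iron was measured by flame absorption spectroscopy. ICE = 24-h iron excretion of treated rats minus controls, divided by theoretical output (2:1 ligand:iron); percent. Mean ± SEM; one-tailed t-test.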

Rattus norvegicus [5] = assay: Iron-clearing efficiency in non-iron-overloaded and bile duct-cannulated Sprague-Dawley rat assessed as complete bile iron excretion at 300 umol/kg, po; assay type: functional; summary of the method: as §1
Rattus norvegicus [6] = assay: Iron-clearing efficiency in non-iron-overloaded and bile duct-cannulated Sprague-Dawley rat at 300 umol/kg, po after 48 hrs relative to control; assay type: functional; summary of the method: as §1
Rattus norvegicus [7] = assay: Iron-clearing efficiency in non-iron-overloaded and bile duct-cannulated Sprague-Dawley rat assessed as bile iron excretion at 300 umol/kg, po after 48 hrs relative to control; assay type: functional
Summary of the method: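 Male Sprague-Dawley rats (400–450 g), non-iron-overloaded and bile duct-cannulated, were dosed orally at 300 μmol/kg, either by gavage as the monosodium salt (1 equiv NaOH added to the free acid in distilled water) or in capsules. Bile was collected at 3 h intervals for up to 48 h and urine at 24 h intervals. Iron efficiency was calculated as treated minus control iron excretion, divided by the theoretical output for a 2:1 ligand:iron complex, expressed as %; values are mean ± SEM.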

Rattus norvegicus [8] = assay: Iron-clearing efficiency in non-iron-overloaded and bile duct-cannulated Sprague-Dawley rat assessed as urine iron excretion at 300 umol/kg, po after 48 hrs relative to control; assay type: functional
Rattus norvegicus [9] = assay: Toxicity in Sprague-Dawley rat assessed as histopathological examination at 384 umol/kg, po qd for 10 days measured after 24 hrs last post dose; assay type: organism-based; conditions: in vivo
Summary of the method: (§2)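 Male Sprague-Dawley rats (300–350 g), fasted overnight, were dosed orally once daily for 10 d. Dosing was 384 μmol/kg/d (capsules or by gavage as monosodium salt) or 192 μmol/kg/d (capsules). Age-matched untreated controls. Rats were euthanized 24 h after the last dose (day 11), and extensive tissues were examined histopathologically.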

Rattus norvegicus [10] = assay: Iron-clearing efficiency in non-iron-overloaded and bile duct-cannulated Sprague-Dawley rat assessed as reduction of renal iron content at 384 umol/kg, po qd for 10 days administered as gelatin capsules relative to control; assay type: functional; parameters: scale not given: the % may be the effect or the level left
Rattus norvegicus [11] = assay: Iron-clearing efficiency in non-iron-overloaded and bile duct-cannulated Sprague-Dawley rat assessed as reduction of renal iron content at 384 umol/kg, po qd for 10 days administered as monosodium salt relative to control; assay type: functional; parameters: scale not given: the % may be the effect or the level left
Rattus norvegicus [12] = assay: Iron-clearing efficiency in non-iron-overloaded and bile duct-cannulated Sprague-Dawley rat assessed as reduction of liver iron content at 384 umol/kg, po qd for 10 days administered as gelatin capsules relative to control; assay type: functional; parameters: scale not given: the % may be the effect or the level left
Rattus norvegicus [13] = assay: Iron-clearing efficiency in non-iron-overloaded and bile duct-cannulated Sprague-Dawley rat assessed as reduction of liver iron content at 384 umol/kg, po qd for 10 days administered as monosodium salt relative to control; assay type: functional; parameters: scale not given: the % may be the effect or the level left
Rattus norvegicus [14] = assay: Iron-clearing efficiency in non-iron-overloaded and bile duct-cannulated Sprague-Dawley rat assessed as reduction of cardiac iron content at 384 umol/kg, po qd for 10 days administered as gelatin capsules relative to control; assay type: functional, Heart; parameters: scale not given: the % may be the effect or the level left
Rattus norvegicus [15] = assay: Iron-clearing efficiency in non-iron-overloaded and bile duct-cannulated Sprague-Dawley rat assessed as reduction of cardiac iron content at 384 umol/kg, po qd for 10 days administered as monosodium salt relative to control; assay type: functional, Heart; parameters: scale not given: the % may be the effect or the level left
Rattus norvegicus [16] = assay: Toxicity in Sprague-Dawley rat assessed as histopathological examination at 384 umol/kg, po qd for 10 days; conditions: in vivo, 240 h
Rattus norvegicus [17] = assay: Iron-clearing efficiency in non-iron-overloaded and bile duct-cannulated Sprague-Dawley rat assessed as reduction of pancreatic iron content at 192 umol/kg, po qd for 10 days relative to control; assay type: functional, organism-based
Summary of the method: (§3)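 Male Sprague-Dawley rats (300–350 g) were fasted overnight and dosed orally once daily for 10 d. Dosing was 384 μmol/kg/d in gelatin capsules (n = 5) or by gavage as monosodium salt (n = 10), or 192 (n = 6) or 384 μmol/kg/d (n = 5) in capsules. Rats were fed ~3 h post-dose. Age-matched untreated controls (n = 12). Kidney, liver, heart and pancreas were taken on day 11, wet-ashed (120 °C, then H2O2), and iron was measured by flame absorption spectroscopy.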

Rattus norvegicus [18] = assay: Iron-clearing efficiency in non-iron-overloaded and bile duct-cannulated Sprague-Dawley rat assessed as reduction of cardiac iron content at 192 umol/kg, po qd for 10 days relative to control; assay type: functional, organism-based; conditions: Heart; summary of the method: as §3
Rattus norvegicus [19] = assay: Iron-clearing efficiency in non-iron-overloaded and bile duct-cannulated Sprague-Dawley rat assessed as reduction of liver iron content at 192 umol/kg, po qd for 10 days relative to control; assay type: functional; parameters: scale not given: the % may be the effect or the level left; summary of the method: as §3
Rattus norvegicus [20] = assay: Iron-clearing efficiency in non-iron-overloaded and bile duct-cannulated Sprague-Dawley rat assessed as reduction of renal iron content at 192 umol/kg, po qd for 10 days relative to control; assay type: functional; parameters: scale not given: the % may be the effect or the level left; summary of the method: as §3
Sapajus apella [21] = assay: Iron-clearing efficiency in iron-overloaded Cebus apella at 75 umol/kg, po measured daily once for 2 days by flame absorption spectroscopy relative to control; assay type: functional
Summary of the method: (§4)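 Iron-overloaded Cebus apella (3.5–4 kg; iv iron dextran to about 500 mg Fe/kg, ≥60 days before use) dosed orally at 75 μmol/kg, by gavage as monosodium salt (1 equiv NaOH in distilled water) or in capsules. Feces and urine collected every 24 h from 4 days pre-drug to 5 days post-drug; iron by flame absorption spectroscopy. ICE = 2-day post-drug iron minus 4-day baseline average, divided by theoretical output (2:1 ligand:iron); percent. Performance ratio = mean primate ICE/rodent ICE.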

Sapajus apella [22] = assay: Iron-clearing efficiency in iron-overloaded Cebus apella assessed as feces iron excretion at 75 umol/kg, po measured daily once for 5 days by lame absorption spectroscopy relative to control; assay type: functional
Sapajus apella [23] = assay: Iron-clearing efficiency in iron-overloaded Cebus apella assessed as urine iron excretion at 75 umol/kg, po measured daily once for 5 days by lame absorption spectroscopy relative to control; assay type: functional
[24] = Octanol-water partition coefficient, log P in Tris buffer at pH 7.4 by shake flask method; assay type: physicochemical
Summary of the method: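 Octanol/water partition was measured at pH 7.4 (Tris buffer) by the shake-flask direct method. The fraction of drug in octanol is expressed as log P_app.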

[25] = Ratio of iron-clearing efficiency in iron-overloaded Cebus apella at 75 umol/kg, po to iron-clearing efficiency in non-iron-overloaded and bile duct-cannulated Sprague-Dawley rat at 300 umol/kg, po after 48 hrs; assay type: functional, organism-based; summary of the method: as §4
Rattus norvegicus [26] = assay: Iron-clearing efficiency in non-iron-overloaded and bile duct-cannulated Sprague-Dawley rat assessed as time required to maximum bile iron excretion at 300 umol/kg, po after 12 to 15 hrs; assay type: functional, organism-based; summary of the method: as §1
Rattus norvegicus [27] = assay: Iron-clearing efficiency in non-iron-overloaded and bile duct-cannulated Sprague-Dawley rat assessed as bile iron excretion at 300 umol/kg, po up to 48 hrs; assay type: functional, organism-based; summary of the method: as §1
Rattus norvegicus [28] = assay: Renal toxicity in Sprague-Dawley rat at 384 umol/kg, po qd for 10 days; assay type: organism-based; conditions: in vivo, 240 h; summary of the method: as §2
Rattus norvegicus [29] = assay: Toxicity in Sprague-Dawley rat assessed as mild to moderate vacuolar degeneration of proximal tubular epithelial cells at 384 umol/kg, po qd for 10 days; assay type: organism-based, Epithelial cell; conditions: in vivo, 240 h; summary of the method: as §2
Rattus norvegicus [30] = assay: Toxicity in Sprague-Dawley rat assessed as histopathological examination at 192 umol/kg, po qd for 10 days; assay type: organism-based; conditions: in vivo, 240 h; summary of the method: as §2
Rattus norvegicus [31] = assay: Iron-clearing efficiency in non-iron-overloaded and bile duct-cannulated Sprague-Dawley rat assessed as reduction of renal iron content at 384 umol/kg, po qd for 10 days relative to control; assay type: functional; parameters: scale not given: the % may be the effect or the level left; summary of the method: as §3
Rattus norvegicus [32] = assay: Iron-clearing efficiency in non-iron-overloaded and bile duct-cannulated Sprague-Dawley rat assessed as reduction of liver iron content at 384 umol/kg, po qd for 10 days relative to control; assay type: functional; parameters: scale not given: the % may be the effect or the level left; summary of the method: as §3
Rattus norvegicus [33] = assay: Iron-clearing efficiency in non-iron-overloaded and bile duct-cannulated Sprague-Dawley rat assessed as reduction of pancreatic iron content at 384 umol/kg, po qd for 10 days relative to control; assay type: functional, organism-based; summary of the method: as §3
Rattus norvegicus [34] = assay: Iron-clearing efficiency in non-iron-overloaded and bile duct-cannulated Sprague-Dawley rat assessed as reduction of cardiac iron content at 384 umol/kg, po qd for 10 days relative to control; assay type: functional, organism-based; conditions: Heart; summary of the method: as §3
Sapajus apella [35] = assay: Iron-clearing efficiency in iron-overloaded Cebus apella assessed as reduction of liver iron stores at 384 umol/kg, po qd for 28 days; assay type: functional, organism-based
Rattus norvegicus [36] = assay: Iron-clearing efficiency in non-iron-overloaded and bile duct-cannulated Sprague-Dawley rat assessed as reduction of pancreatic iron content at 384 umol/kg, po qd for 10 days administered as monosodium salt; assay type: functional, organism-based; summary of the method: as §3
Rattus norvegicus [37] = assay: Iron-clearing efficiency in non-iron-overloaded and bile duct-cannulated Sprague-Dawley rat assessed as reduction of pancreatic iron content at 384 umol/kg, po qd for 10 days administered as gelatin capsules; assay type: functional, organism-based; summary of the method: as §3
Rattus norvegicus [38] = assay: Iron-clearing efficiency in non-iron-overloaded and bile duct-cannulated Sprague-Dawley rat assessed as reduction of liver iron stores at 384 umol/kg, po qd for 10 days
Rattus norvegicus [39] = assay: Iron-clearing efficiency in non-iron-overloaded and bile duct-cannulated Sprague-Dawley rat at 150 umol/kg, po after 24 hrs relative to control; assay type: functional
Rattus norvegicus [40] = assay: Iron-clearing efficiency in non-iron-overloaded and bile duct-cannulated Sprague-Dawley rat assessed as bile iron excretion at 150 umol/kg, po after 24 hrs relative to control; assay type: functional
Rattus norvegicus [41] = assay: Iron-clearing efficiency in non-iron-overloaded and bile duct-cannulated Sprague-Dawley rat assessed as urine iron excretion at 150 umol/kg, po after 24 hrs relative to control; assay type: functional
[42] = Ratio of iron-clearing efficiency in iron-overloaded Cebus apella to iron-clearing efficiency in non-iron-overloaded Sprague-Dawley rat at 150 umol/kg, po; assay type: functional

C[C@]1(C(=O)[O-])CSC(c2ccc(O)cc2O)=N1.[Na+] [DEFERITRIN SODIUM]
Activity (Sapajus apella [1]): 16.8% | Activity (Sapajus apella [2]): 88% | Activity (Sapajus apella [3]): 12% | Time (Rattus norvegicus [4]): 3 h | Time (Rattus norvegicus [5]): 9 h

COCCOCCOc1ccc(C2=N[C@@](C)(C(=O)O)CS2)c(O)c1 [SP-420]
Activity (Rattus norvegicus [6]): 26.7% | Activity (Rattus norvegicus [7]): 97% | Activity (Rattus norvegicus [8]): 3% | Activity (Rattus norvegicus [9]): Non-toxic | Activity (Rattus norvegicus [10]): 7.4% | Activity (Rattus norvegicus [11]): 24.8% | Activity (Rattus norvegicus [12]): >35% | Activity (Rattus norvegicus [13]): >35% | Activity (Rattus norvegicus [14]): 6.9% | Activity (Rattus norvegicus [15]): 9.9% | Activity (Rattus norvegicus [16]): Toxic

CCOC(=O)[C@@]1(C)CSC(c2ccc(OCCOCCOC)cc2O)=N1
Activity (Rattus norvegicus [17]): inactive | Activity (Rattus norvegicus [18]): inactive | Activity (Rattus norvegicus [19]): 27% | Activity (Rattus norvegicus [20]): 12.6% | Activity (Rattus norvegicus [6]): 25.9% | Activity (Rattus norvegicus [8]): 1% | Activity (Sapajus apella [21]): 8.8% | Activity (Sapajus apella [22]): 98% | Activity (Sapajus apella [23]): 2% | logD [24]: 3 | Ratio [25]: 0.3 | Activity (Rattus norvegicus [26]): inactive | Activity (Rattus norvegicus [27]): Active | Activity (Rattus norvegicus [28]): Toxic | Activity (Rattus norvegicus [29]): Toxic | Activity (Rattus norvegicus [30]): Non-toxic | Activity (Rattus norvegicus [31]): 32.1% | Activity (Rattus norvegicus [32]): 59.1% | Activity (Rattus norvegicus [33]): inactive | Activity (Rattus norvegicus [34]): inactive

COCCOCCOc1ccc(C2=N[C@@](C)(C(=O)O)CS2)c(O)c1
Ratio [25]: 1 | Activity (Rattus norvegicus [26]): inactive | Activity (Rattus norvegicus [27]): Active | Activity (Sapajus apella [35]): Active | Activity (Rattus norvegicus [36]): Active | Activity (Rattus norvegicus [37]): inactive | Activity (Rattus norvegicus [38]): Active

C[C@]1(C(=O)O)CSC(c2ncccc2O)=N1 [DESFERRITHIOCIN]
Activity (Rattus norvegicus [39]): 5.5% | Activity (Rattus norvegicus [40]): 93% | Activity (Rattus norvegicus [41]): 7% | Activity (Sapajus apella [1]): 16.1% | Activity (Sapajus apella [2]): 78% | Activity (Sapajus apella [3]): 22% | logD [24]: -1.77 | Ratio [42]: 2.9
